Data on one compound can be found in ChEMBL document CHEMBL4368874, “Synthesis, biological evaluation, and structure activity relationship (SAR) study of pyrrolidine amide derivatives as N-acylethanolamine acid amidase (NAAA) inhibitors” (Medchemcomm, 2019).

The source made the active and inactive calls. No cut-off for these calls is given here.

The target in data set [1] is T1, N-acylethanolamine-hydrolyzing acid amidase (Rattus norvegicus, UniProt Q5KTC7).
T1 sequence (Q5KTC7 whole entry): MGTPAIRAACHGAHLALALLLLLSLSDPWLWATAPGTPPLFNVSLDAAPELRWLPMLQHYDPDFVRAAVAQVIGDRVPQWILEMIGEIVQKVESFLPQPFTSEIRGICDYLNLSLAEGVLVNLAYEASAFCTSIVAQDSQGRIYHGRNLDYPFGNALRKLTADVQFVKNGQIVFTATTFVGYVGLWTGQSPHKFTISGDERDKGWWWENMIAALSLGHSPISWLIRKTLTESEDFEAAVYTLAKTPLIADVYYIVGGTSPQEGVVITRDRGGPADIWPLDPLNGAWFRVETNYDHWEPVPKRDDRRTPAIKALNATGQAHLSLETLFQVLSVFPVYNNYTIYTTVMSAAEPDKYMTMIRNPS
Kind of data set: Inhibition of rat NAAA expressed in HEK293 cells using heptadecenoylethanolamide as substrate after 30 mins HPLC-MS/MS analysis. Summed up: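 Enzyme source: HEK293 cells stably overexpressing rat NAAA, grown in DMEM/10% FBS with G418. Cells were sonicated in 20 mM Tris-HCl pH 7.5 with 0.32 M sucrose, and the 800 × g supernatant was used. 30 µg protein was incubated with 25 µM heptadecenoylethanolamide for 30 min at 37 °C in 50 mM phosphate pH 4.5 with 0.1% Triton X-100 and 3 mM DTT. Stopped with methanol containing heptadecanoic acid internal standard; remaining substrate measured by HPLC-MS/MS; IC50 from curve fitting.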

Data set [2] is described as follows: Half life in rat 80% plasma by HPLC analysis. The data set is classed as ADME, cell-free. The gist of the method:
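Fresh rat plasma diluted to 80% (v/v) with PBS pH 7.4. Compound added to 1 µM final (DMSO ≤1%), incubated at 37 °C for 16 h; remaining compound measured by HPLC.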

Data set [3] is described as follows: Half life in pH 5 phosphate buffer by HPLC analysis. The data set is classed as physicochemical. Summed up: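 Compound at 1 µM final (DMSO ≤1%) in 50 mM phosphate buffer pH 5.0, held at 37 °C for 16 h; remaining compound determined by HPLC.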
Data set [4] addresses T2, N-acylethanolamine-hydrolyzing acid amidase (Rattus norvegicus) (UniProt Q5KTC7).
T2 sequence (whole entry): T1 sequence (Q5KTC7 whole entry)
Kind of data set: Reversible inhibition of rat NAAA expressed in HEK293 cells at 5 uM using heptadecenoylethanolamide as substrate after 8 hrs by rapid dilution based HPLC-MS/MS analysis. Format: cell-based.

Data set [5] has as its system Mus musculus. The experiment in a line: Anti-inflammatory activity in mouse model of LPS-induced acute lung injury assessed as reduction in leukocytes in lungs at 30 mg/kg, po qd for 5 days by hematoxylin and eosin staining-based light microscopic analysis. Format: functional, organism-based. Summed up:
(§1)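 129s mice (20-22 g), randomly grouped at 6-8 per group. Under anesthesia they received intratracheal LPS (7 mg/kg) in PBS. From the day of LPS they got oral dosing once daily at 30 mg/kg in saline with 5% PEG 400 and 5% Tween 80, or vehicle alone. Killed 5 days after LPS. Lungs were fixed in paraformaldehyde at 4 °C, paraffin-embedded, cut at 5 µm and H&E-stained.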

Data set [6] relates to Mus musculus. The experiment in a line: Anti-inflammatory activity in mouse model of LPS-induced acute lung injury at 30 mg/kg, po qd for 5 days co-treated with 2 mg/kg, ip bid PPAR-alpha antagonist MK886 by hematoxylin and eosin staining-based light microscopic analysis. The data set is classed as functional, organism-based. Summed up:
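129s mice (20-22 g), 6-8 per group, were anesthetized and given intratracheal LPS (7 mg/kg) in PBS. Oral dosing at 30 mg/kg once daily (vehicle: saline, 5% PEG 400, 5% Tween 80) started on the LPS day, together with MK886 at 2 mg/kg i.p. Sacrifice at day 5. Lungs were fixed in paraformaldehyde, embedded in paraffin, sectioned at 5 µm and stained with H&E.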

The test system of data set [7] is Mus musculus. Kind of data set: Anti-inflammatory activity in mouse model of LPS-induced acute lung injury assessed as reduction in lung edema at 30 mg/kg, po qd for 5 days by hematoxylin and eosin staining-based light microscopic analysis. Format: functional, organism-based. Summed up: as §1
The nature of data set [8]: Half life in pH 7.4 tris-HCl buffer by HPLC analysis.
Data set [9] has as its target T3, Fatty-acid amide hydrolase 1 (Rattus norvegicus, UniProt P97612).
T3 sequence (P97612 whole entry): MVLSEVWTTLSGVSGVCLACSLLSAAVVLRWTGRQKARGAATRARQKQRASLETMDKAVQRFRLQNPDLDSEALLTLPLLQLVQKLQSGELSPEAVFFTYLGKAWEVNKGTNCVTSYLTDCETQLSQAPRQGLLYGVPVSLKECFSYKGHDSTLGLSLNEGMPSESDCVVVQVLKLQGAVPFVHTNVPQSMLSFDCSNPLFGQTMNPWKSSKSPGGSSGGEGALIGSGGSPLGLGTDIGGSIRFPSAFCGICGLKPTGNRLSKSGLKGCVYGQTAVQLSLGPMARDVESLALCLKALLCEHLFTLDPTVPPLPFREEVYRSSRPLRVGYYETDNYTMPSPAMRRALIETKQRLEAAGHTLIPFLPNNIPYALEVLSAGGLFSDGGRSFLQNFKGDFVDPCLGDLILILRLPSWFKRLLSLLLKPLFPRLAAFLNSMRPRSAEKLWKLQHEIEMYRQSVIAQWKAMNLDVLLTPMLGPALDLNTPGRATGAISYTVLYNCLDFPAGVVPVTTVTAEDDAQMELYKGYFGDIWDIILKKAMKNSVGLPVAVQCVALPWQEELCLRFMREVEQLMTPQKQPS
Kind of data set: Inhibition of rat FAAH expressed in HEK293 cells using [3H]AEA as substrate after 30 mins HPLC-MS/MS analysis. Format: cell-based. Particulars: in the assay text read “anandamide” for “[3H]AEA”. The gist of the method: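 Lysate supernatant from HEK293 cells overexpressing rat FAAH (sonication in Tris-sucrose, 800 × g spin). 30 µg protein incubated at 37 °C with 25 µM anandamide in 50 mM Tris-HCl pH 8.0 containing 0.05% fatty-acid-free BSA. Quenched with methanol containing heptadecanoic acid internal standard; remaining substrate quantified by HPLC-MS/MS; IC50 by curve fitting.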

By IC50 is commonly meant the concentration at which inhibition is half-maximal. A low value points to inhibition by little substance. A word on the half-life: it is the time in which the quantity being followed falls by half. `O=C(/C=C/c1ccc(-c2ccccc2)cc1)N1CCCC1`: the IC50 in data set [1] amounted to 1.5 µM; in [9], 550 µM. Further, the half-life in [2], in [3] and in data set [8] was > 16 h in each case. Also, the inhibition entry in data set [4] is “Active”. Also, the result in [5] and in [7] was Active. Also, the outcome in data set [6] was inactive.
